Consider five molecules from ChEMBL document CHEMBL1121831 (1981).

Structures are written as SMILES.

The target in assay [1] is Dihydrofolate reductase (Lactobacillus casei) (UniProt P00381). As to the kind of experiment: Compound is evaluated for binding to Lactobacillus casei dihydrofolate reductase using kinetic assay. Particulars: Lacticaseibacillus casei.
The subject of assay [2] is L1210. Description: Compound is tested for the inhibition of growth of murine leukemia cells (L1210). Type of assay: functional. Particulars: Mus musculus, read-out: ID50 (the source's name). The method in brief: (§1)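 CEM human lymphoblastic and L1210 murine leukemia cells were grown in culture with drug for 48 h, at concentrations up to 10 μM. The read-out was growth inhibition, given as ID50 or, where ID50 was not reached, as percent inhibition at 10 μM. Values are averages of triplicate experiments.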

For assay [3], the target named is T1, Dihydrofolate reductase (Mus musculus) (UniProt P00375).
T1 sequence (whole entry): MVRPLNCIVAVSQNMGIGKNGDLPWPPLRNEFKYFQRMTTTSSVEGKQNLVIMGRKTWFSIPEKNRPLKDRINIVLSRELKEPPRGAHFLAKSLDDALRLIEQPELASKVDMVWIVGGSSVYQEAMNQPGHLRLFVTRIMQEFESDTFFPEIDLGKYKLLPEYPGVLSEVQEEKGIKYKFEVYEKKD
As to the kind of experiment: Compound is evaluated for binding to L1210 mouse leukemia cells dihydrofolate reductase using ligand-binding assay.

The next assay deals with CCRF-CEM. Description: Compound was tested for the inhibition of growth of human lymphoblastic leukemia cells (CEM). The class given is functional. The note with it: read-out: ID50 (the source's name). In a few lines: as §1
For assay [4], the target named is Dihydrofolate reductase (Lactobacillus casei) (UniProt P00381). Description: Affinity for partially purified bacterial (Lactobacillus casei) dihydrofolate reductase. Particulars: Lacticaseibacillus casei.
For assay [5], the target named is T1, Dihydrofolate reductase (Mus musculus). As to the kind of experiment: Affinity for mammalian (L1210 mouse leukemia) dihydrofolate reductase. The method in brief: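 Partially purified DHFR from L1210 cells, diluted 8-fold in 0.1 M KH2PO4 (pH 6.2) with 0.1% BSA and 1 mM NADPH, then held on ice 5 min. Competition with [3H]MTX over serial 5-fold dilutions starting from a 6 μM solution, 5 min at 0 °C. Unbound ligand removed with Norite charcoal and the supernatant counted; ID50 (50% drop in bound label) read from a logit-log plot.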

The test system of assay [6] is L1210. Description: Compound was tested for the inhibition of growth of murine leukemia cells (L1210). The class given is functional. Particulars: Mus musculus, read-out: ID50 (the source's name). The method in brief:
as §1

Another assay concerns RBL-1. As to the kind of experiment: Compound was tested for the inhibition of growth of rat basophilic leukemia (RBL) cells. The class given is functional. Particulars: read-out: ID50 (the source's name).
A further assay deals with CCRF-CEM (Homo sapiens). Description: Percent inhibition of human lymphoblastic leukemia cell growth (48h) at 10 uM.

Sequence of Dihydrofolate reductase (Lactobacillus casei) (P00381 whole entry): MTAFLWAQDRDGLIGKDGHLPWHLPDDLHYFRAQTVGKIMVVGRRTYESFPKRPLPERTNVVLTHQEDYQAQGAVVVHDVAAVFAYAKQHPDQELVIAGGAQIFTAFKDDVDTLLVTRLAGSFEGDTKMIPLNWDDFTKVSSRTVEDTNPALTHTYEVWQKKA

As for `CN(Cc1cnc2nc(N)nc(N)c2n1)c1ccc(C(=O)NC(CCC(=O)N2CCCCC2)C(=O)N2CCCCC2)cc1` (configuration not stated), the ID50 in assay [1] stood at 0.25 µM; in assay [3], 0.012 µM. Besides, the IC50 in the assay with L1210 [2] is more than 10 µM.

`CN(Cc1ccccc1)C(=O)CCC(NC(=O)c1ccc(N(C)Cc2cnc3nc(N)nc(N)c3n2)cc1)C(=O)N(C)Cc1ccccc1` (configuration not stated): the IC50 in the assay with CCRF-CEM amounted to 6.4 µM; in the assay on L1210 [6], 9.4 µM. Besides, the ID50 in [4] worked out at 0.44 µM; in assay [5] it was 0.026 µM.

Turning to `CN(Cc1cnc2nc(N)nc(N)c2n1)c1ccc(C(=O)NC(CCC(=O)N(Cc2ccccc2)Cc2ccccc2)C(=O)N(Cc2ccccc2)Cc2ccccc2)cc1` (configuration not stated), the IC50 in the assay with CCRF-CEM is 7.6 µM; in the assay on L1210 [6], 0.69 µM. For the same molecule, the ID50 was 0.86 µM in assay [1] and 0.53 µM in [3].

As a reminder, the inhibition is the change of the read-out against control, counted positive when it falls. On to `CN(Cc1cnc2nc(N)nc(N)c2n1)c1ccc(C(=O)NC(CCC(=O)NC23CC4CC(CC(C4)C2)C3)C(=O)NC23CC4CC(CC(C4)C2)C3)cc1` (configuration not stated), for which the IC50 was more than 10 µM in the assay on CCRF-CEM, 3.4 µM in the assay on L1210 [6] and 1600 nM in the assay with RBL-1. For the same molecule, the ID50 in assay [1] is 6.3 µM; in assay [3] it was 3.1 µM. In the assay with CCRF-CEM (Homo sapiens), this molecule showed an inhibition at 10 µM of 38%.

For `CC(NC(=O)CCC(NC(=O)c1ccc(N(C)Cc2cnc3nc(N)nc(N)c3n2)cc1)C(=O)NC(C)c1ccccc1)c1ccccc1` (configuration not stated), the IC50 in the assay on CCRF-CEM and with L1210 [6] was more than 10 µM in each case. The ID50 worked out at 0.31 µM in [4] and 0.011 µM in assay [5]. Further, at 10 µM the inhibition with CCRF-CEM (Homo sapiens) was 25%.
